According to ChEMBL document CHEMBL1649175, “Lack of a clinically important effect of moderate hepatic insufficiency and severe renal insufficiency on raltegravir pharmacokinetics” (Antimicrob Agents Chemother, 2009):

Columns and labels:
[1] = Plasma concentration in patient with severe renal insufficiency at 400 mg, po administered as single dose measured at 12 hrs post dose; format: ADME, organism-based; settings: human, read-out: Activity
Procedure, shortened: (§1)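 Single 400-mg oral dose given fasted (fasting stated for the renal study). Assay: validated reverse-phase HPLC-MS/MS, LLOQ 2 ng/ml, range 2 to 1,000 ng/ml. AUC0-∞ = AUC0-last by linear/log trapezoid plus extrapolation. Cmax is read from the data. C12 is the nominal 12-h concentration. Values converted to nM (MW 444.4).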

[2] = Tmax in patient with hepatic insufficiency at 400 mg, po administered as single dose; format: ADME, organism-based; settings: human, in vivo
Procedure, shortened: (§2)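 Tmax is taken by inspection of the plasma concentration data, using nominal sampling times. Single 400-mg oral dose; plasma sampled from 0 to 72 h, or to 96 h in the hepatic study. Raltegravir is measured by validated reverse-phase HPLC-MS/MS (LLOQ 2 ng/ml).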

[3] = Cmax in patient with hepatic insufficiency at 400 mg, po administered as single dose; format: ADME, organism-based; parameters: dose 400 mg, route oral; settings: human, in vivo; procedure, shortened: as §1
[4] = Terminal half life in healthy human at 400 mg, po administered as single dose; format: ADME, organism-based; settings: in vivo
Procedure, shortened: (§3)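 Single 400-mg oral raltegravir dose, fasted (stated for study II); patients and matched healthy controls. Plasma sampled at 0–72 h (to 96 h in hepatic study only), quantified by validated reverse-phase HPLC-MS/MS (LLOQ 2 ng/ml), converted to nM (MW 444.4). Profiles fit biexponentially (Gauss-Newton, Levenberg-Hartley; weighting 1/predicted concentration²); each phase t1/2 = ln(2)/rate constant.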

Homo sapiens [5] = test: Ratio of Cmax in patient with severe renal insufficiency to Cmax in healthy human at 400 mg, po administered as single dose; format: ADME, organism-based; settings: in vivo
Procedure, shortened: (§4)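 Single 400-mg oral raltegravir dose to patients (moderate hepatic or severe renal insufficiency) and matched healthy controls; plasma raltegravir measured by HPLC-MS/MS. Cmax read by inspection, ln-transformed. Geometric mean ratio (patient/healthy) with 90% CI from ANCOVA least-squares means: population and sex fixed effects, age and BMI covariates.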

[6] = AUC (0 to infinity) in patient with hepatic insufficiency at 400 mg, po administered as single dose; format: ADME, organism-based; parameters: dose 400 mg, route oral, time infinity; settings: human, plasma; procedure, shortened: as §1
[7] = Tmax in patient with severe renal insufficiency at 400 mg, po administered as single dose; format: ADME, organism-based; settings: human, in vivo; procedure, shortened: as §2
[8] = Plasma concentration in patient with hepatic insufficiency at 400 mg, po administered as single dose measured at 12 hrs post dose; format: ADME, organism-based; settings: human, read-out: Activity; procedure, shortened: as §1
Homo sapiens [9] = test: Toxicity in human assessed as headache at 400 mg, po administered as single dose; format: organism-based; settings: in vivo
Procedure, shortened: (§5)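 Safety assessed throughout each study by clinical and laboratory evaluations after a single 400-mg oral dose. Relatedness of adverse experiences to the drug was judged by the investigator.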

[10] = Primary phase half life in patient with severe renal insufficiency at 400 mg, po administered as single dose; format: ADME, organism-based; settings: human, in vivo; procedure, shortened: as §3
Homo sapiens [11] = test: Ratio of Cmax in patient with hepatic insufficiency to Cmax in healthy human at 400 mg, po administered as single dose; format: ADME, organism-based; settings: in vivo; procedure, shortened: as §4
Homo sapiens [12] = test: Ratio of plasma concentration in patient with hepatic insufficiency to plasma concentration in healthy human at 400 mg, po administered as single dose; format: ADME, organism-based; settings: in vivo
Procedure, shortened: (§6)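 Geometric mean ratio, patients/matched healthy controls, for AUC0-∞, Cmax and C12 after a single 400-mg oral dose. Data are natural-log transformed. 90% CIs come from ANCOVA least-squares means, with population and sex as fixed effects and age and BMI as covariates, then exponentiated. n = 8 per group.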

Homo sapiens [13] = test: Ratio of plasma concentration in patient with hepatic insufficiency to plasma concentration in healthy human at 400 mg, po administered as single dose measured at 12 hrs post dose; format: ADME, organism-based; settings: in vivo; procedure, shortened: as §6
Homo sapiens [14] = test: Toxicity in human assessed as mouth ulceration at 400 mg, po administered as single dose; format: organism-based; settings: in vivo; procedure, shortened: as §5
Homo sapiens [15] = test: Drug level in patient with severe renal insufficiency assessed as recovery of unchanged drug at 400 mg, po administered as single dose; format: ADME, organism-based; settings: in vivo
Procedure, shortened: (§7)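 Renal study, 10 patients plus 10 matched controls. Urine collected predose and at 0–4, 4–8, 8–12 and 12–24 h after a fasted 400-mg oral dose. Urine diluted and injected directly for HPLC-MS/MS (LLOQ 0.25 µg/ml, range 0.25–25 µg/ml). fe = total amount excreted unchanged ÷ dose × 100%. CLR = […] ÷ plasma AUC0-24.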

[16] = AUC (0 to infinity) in healthy human at 400 mg, po administered as single dose; format: ADME, organism-based; parameters: dose 400 mg, route oral, time infinity; settings: plasma; procedure, shortened: as §1
[17] = Plasma concentration in healthy human at 400 mg, po administered as single dose measured at 12 hrs post dose; format: ADME, organism-based; settings: read-out: Activity; procedure, shortened: as §1
[18] = Terminal half life in patient with hepatic insufficiency at 400 mg, po administered as single dose; format: ADME, organism-based; settings: human, in vivo; procedure, shortened: as §3
[19] = AUC (0 to infinity) in patient with severe renal insufficiency at 400 mg, po administered as single dose; format: ADME, organism-based; parameters: dose 400 mg, route oral, time infinity; settings: human, plasma; procedure, shortened: as §1
[20] = Renal clearance in patient with severe renal insufficiency at 400 mg, po administered as single dose; format: ADME, organism-based, Kidney; settings: human, in vivo, read-out: CL_renal; procedure, shortened: as §7
[21] = Cmax in healthy human at 400 mg, po administered as single dose; format: ADME, organism-based; parameters: dose 400 mg, route oral; settings: in vivo; procedure, shortened: as §1
[22] = Primary phase half life in healthy human at 400 mg, po administered as single dose; format: ADME, organism-based; settings: in vivo; procedure, shortened: as §3
[23] = Primary phase half life in patient with hepatic insufficiency at 400 mg, po administered as single dose; format: ADME, organism-based; settings: human, in vivo; procedure, shortened: as §3
[24] = Terminal half life in patient with severe renal insufficiency at 400 mg, po administered as single dose; format: ADME, organism-based; settings: human, in vivo; procedure, shortened: as §3
[25] = Cmax in patient with severe renal insufficiency at 400 mg, po administered as single dose; format: ADME, organism-based; parameters: dose 400 mg, route oral; settings: human, in vivo; procedure, shortened: as §1
[26] = Renal clearance in healthy human at 400 mg, po administered as single dose; format: ADME, organism-based, Kidney; settings: in vivo, read-out: CL_renal; procedure, shortened: as §7

Q: Which concentration at 12 h [1] does the source give for `Cc1nnc(C(=O)NC(C)(C)c2nc(C(=O)NCc3ccc(F)cc3)c(O)c(=O)n2C)o1` [RALTEGRAVIR] here?
A: Its concentration at 12 h is 135 nM.

Q: What about the Tmax [2] of the same compound?
A: Its Tmax is 2.5 h.

Q: And the Cmax [3]?
A: Its Cmax is 4410 nM.

Q: What about the half-life [4] of the same compound?
A: Its half-life is 9.3 h.

Q: What about the Cmax (Ratio) (Homo sapiens [5]) of the same compound?
A: Its Cmax (Ratio) is 0.68.

Q: What about the AUC(0-inf) [6] of the same compound?
A: The AUC(0-inf) was 17.7 µM·h.

Q: What about the Tmax [7] of the same compound?
A: The Tmax was 3.5 h.

Q: What about the concentration at 12 h [8] of the same compound?
A: The concentration at 12 h was 143 nM.

Q: What about the Activity (Homo sapiens [9]) of the same compound?
A: The Activity was “Toxic”.

Q: What about the half-life [10] of the same compound?
A: Its half-life is 1.38 h.

Q: And the Cmax (Ratio) (Homo sapiens [11])?
A: Its Cmax (Ratio) is 0.63.

Q: What about the Activity (Homo sapiens [12]) of the same compound?
A: The Activity was 1.26 nM.

Q: What about the Activity (Homo sapiens [13]) of the same compound?
A: Its Activity is 1.26 nM.

Q: What about the Activity (Homo sapiens [14]) of the same compound?
A: The Activity was “Toxic”.

Q: What about the “fold change (FC)” value (Homo sapiens [15]) of the same compound?
A: The value was 0.5.

Q: What about the AUC(0-inf) [16] of the same compound?
A: The AUC(0-inf) was 19.7 µM·h.

Q: And the concentration at 12 h [17]?
A: Its concentration at 12 h is 106 nM.

Q: What about the half-life [18] of the same compound?
A: Its half-life is 7 h.

Q: What about the AUC(0-inf) [19] of the same compound?
A: Its AUC(0-inf) is 16.8 µM·h.

Q: And the CL renal [20]?
A: The CL renal was 2.7 mL/min.

Q: What about the Cmax [21] of the same compound?
A: The Cmax was 5680 nM.

Q: What about the half-life [22] of the same compound?
A: Its half-life is 1.1 h.

Q: And the half-life [23]?
A: The half-life was 1.49 h.

Q: What about the half-life [24] of the same compound?
A: The half-life was 17.2 h.

Q: What about the Cmax [25] of the same compound?
A: Its Cmax is 3850 nM.

Q: And the CL renal [26]?
A: Its CL renal is 31.5 mL/min.
